# Assay outcomes from PubChem.
# SENP7 inh: SENP7 protease inhibition | recombinant SENP7, Z-RLRGG-aminoluciferin luminescence, 40 min | inhibition, % at 5 µM | 330,000 tested, 1.5% active | AID 434973;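 active means inhibition above about 50% at the single test dose, limit read from the data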;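 further: plate controls were DMSO with enzyme for no effect and no enzyme buffer wells for full effect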
# Target sequence (Q9BQF6 706-1050 limits assumed): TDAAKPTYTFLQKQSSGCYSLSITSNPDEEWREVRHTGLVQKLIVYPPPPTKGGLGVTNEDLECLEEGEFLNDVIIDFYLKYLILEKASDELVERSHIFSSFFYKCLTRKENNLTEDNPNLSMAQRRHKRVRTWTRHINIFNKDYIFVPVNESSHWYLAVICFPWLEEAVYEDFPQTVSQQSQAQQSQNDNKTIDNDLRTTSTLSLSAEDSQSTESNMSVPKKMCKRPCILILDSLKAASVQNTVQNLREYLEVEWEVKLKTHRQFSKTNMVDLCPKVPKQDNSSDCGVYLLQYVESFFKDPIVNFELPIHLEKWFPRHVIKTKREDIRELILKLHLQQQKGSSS
# SENP1 inh: SENP1 (human) catalytic domain inhibition; Q9P0U3; recombinant SENP1 catalytic domain, CyPet-SUMO1-YPet FRET cleavage; inhibition, % at 10 µM; 360,000 tested, 0.21% active;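 active means inhibition at least 30% at 10 µM, raw YFP signal under a set limit, fluorescence ratio 0.5 to 1.5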;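 further: 0% = enzyme with DMSO and 100% = no enzyme wells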
#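 Controls: no-enzyme wells low, DMSO-plus-enzyme wells high control. Test system: human recombinant His6-tagged SENP1 catalytic domain enzyme. Reagent: SFCypet-SUMO1-SFYpet FRET protein substrate, 25 nM final. Doses: one dose per compound, 10 µM, 0.5% DMSO. Detection: FRET, CFP and YFP emission. Timing: 50 min reaction at room temperature.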
# Platelet DG rel: modulates dense granule release in human platelets. human platelet-rich plasma, SFLLRN dense granule ATP release, luminescence. inhibition, %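 (compounds screened at 7.5 µM in platelet-rich plasma)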. 300,000 tested, 0.22% active. AID 1663;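 active means mean replicate score, as percent of positive control, at or above 50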
# SENP6 inh: inhibitors of human SENP6 protease. Recombinant SENP6 catalytic domain, aminoluciferin luminescence. inhibition, % at 10 µM. 330,000 tested, 1.8% active. AID 2599;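 active means inhibition above about 50% at the single tested dose, limit read from the data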;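 further: plate controls were DMSO wells with enzyme for no effect and DMSO wells lacking enzyme for full effect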
# SENP8 block-1: blocks human SENP8 cleavage of Nedd8 substrate; AID 602440; 360,000 tested, 0.64% active; inhibition, % at 20 µM; recombinant SENP8, Nedd8 substrate fluorescence; Q96LD8; in the data active means inhibition mostly above about 40%, no sharp cut-off; inactive means mostly below about 27%
# SENP8 block-2: inhibitors of human SENP8 protease. Q96LD8. purified SENP8, Z-RLRGG-aminoluciferin cleavage, luminescence. inhibition, % at 10 µM. 330,000 tested, 1.2% active; in the data active means inhibition above about 50%
# SENP8 conf: human SENP8 inhibition, confirmed; shares compounds with SENP7 inh; inhibition, % at 12.5 µM; Recombinant SENP8, Z-RLRGG-aminoluciferin luminescence, 60 min; 6,200 tested, 40% active;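 active means mean inhibition across replicates above about 50%, limit read from the data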
# SENP6 confirm: human SENP6 inhibition, confirmed | shares compounds with SENP7 inh | recombinant SENP6, Z-RLRGG-aminoluciferin luminescence | inhibition, % at 12.5 µM | 6,200 tested, 58% active | AID 488915
# SENP7 conf: confirmation of human SENP7 protease inhibitors; shares compounds with SENP7 inh; recombinant SENP7, Z-RLRGG-aminoluciferin luminescence, 40 min; inhibition, % at 12.5 µM; 6,200 tested, 69% active
# Casp3 select: selectivity test for SENP inhibitors: human caspase-3 inhibition; inhibition, % at 12.5 µM; purified caspase-3, Z-DEVD-aminoluciferin luminescence, 60 min; AID 488918; shares compounds with SENP7 inh; 6,200 tested, 60% active;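 active means mean inhibition above about 50%, limit read from the data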;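 further: plate controls were enzyme with DMSO for no effect and wells without caspase-3 for full effect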
# Target sequence (P42574 28-227 limits assumed): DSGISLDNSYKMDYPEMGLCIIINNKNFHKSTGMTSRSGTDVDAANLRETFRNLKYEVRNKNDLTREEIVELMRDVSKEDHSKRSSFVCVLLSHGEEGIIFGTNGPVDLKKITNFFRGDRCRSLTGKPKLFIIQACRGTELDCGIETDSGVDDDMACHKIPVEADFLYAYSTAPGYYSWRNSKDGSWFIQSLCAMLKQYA
# SENP luc ctr: interferes with luciferase luminescence in SENP counter-screen | shares compounds with SENP7 inh | Pre-incubated SENP8/Z-RLRGG-aminoluciferin, luciferase luminescence interference | inhibition, % at 12.5 µM | 6,200 tested, 39% active;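 active means mean inhibition above about 50% when retested at one dose, limit read from the data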;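 further: plate controls were DMSO wells with completed reaction for no effect and substrate without enzyme for full effect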
# The depositor's hits bear a star; / = not tested or not shown. Compounds with a hit are over-represented: about 2.6% of the library has one in this group of screens.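 How the source made its calls, unless noted: active means mean inhibition above about 50% in the one-dose retest (limit read from the data); inactive means the rest.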
SMILES,SENP7 inh,SENP1 inh,Platelet DG rel,SENP6 inh,SENP8 block-1,SENP8 block-2,SENP8 conf,SENP6 confirm,SENP7 conf,Casp3 select,SENP luc ctr
COc1ccc(C(=O)Nc2ccc(C)cn2)c(OC)c1,94.4*,0.9,25.3,90.5*,10.2,89.8*,93.0*,92.4*,99.8*,93.8*,91.3*
CCOC(=O)c1c(CN2CCCCC2C)oc2ccc(OC)cc12 (centres undefined),14.7,-6.8,-2.3,-4.0,17.1,-0.5,/,/,/,/,/
COc1ccc(N/N=C(\C#N)C(N)=O)cc1,0.5,1.5,7.2,1.2,10.5,-10.4,/,/,/,/,/
COc1ccc(-n2c(O)c(/C=N/NS(=O)(=O)c3cccc([N+](=O)[O-])c3)c3ccccc3c2=O)cc1OC,24.8,-15.1,-2.8,52.8*,-399.7,9.5,9.7,19.3,-4.6,0.1,0.1
O=C(CNc1cccc2ccccc12)N/N=C/c1ccccn1,28.7,-34.6,-2.4,83.3*,-38.7,71.3*,13.5,15.3,6.5,-1.5,-0.1
CCOCCCNC(=O)C(c1ccccc1)N(Cc1cccs1)C(=O)c1ccccc1O (centres undefined),-4.3,-1.0,1.7,1.2,1.6,-4.7,/,/,/,/,/
COc1cc(C2NC(=S)NC(O)(C(F)(F)F)C2C(=O)c2cccs2)cc(OC)c1O (centres undefined),4.7,1.5,0.5,-11.3,7.1,0.6,/,/,/,/,/
CC(=C/c1ccccc1)/C=N/NC(=O)c1cccs1,79.4*,3.4,5.4,83.3*,-21.5,74.6*,42.2,79.7*,95.8*,69.7*,34.3
CC(C)N1C(=O)S/C(=C\c2ccc(-c3ccc(Cl)c(C(=O)O)c3)o2)C1=O,77.3*,-35.9,-0.1,91.2*,-191.3,86.4*,94.1*,93.7*,98.7*,37.7,89.5*
Cc1cc(C(=O)N/N=C/C=C/c2ccccc2)c(C)o1,0.5,1.4,6.8,7.6,8.4,-15.0,/,/,/,/,/
CCN1CCN(C(=O)CSc2cc(=O)n(C)c3ccccc23)CC1,89.8*,-0.7,4.9,-14.6,-12.9,-1.2,8.2,4.9,4.1,0.2,1.4
O=[N+]([O-])c1ccc(/C=C/c2ccc3ccccc3n2)cc1,93.8*,5.2,40.9,92.8*,4.2,91.0*,64.1*,77.8*,93.6*,77.9*,13.8
CN1CCN(C(=O)CCCN2C(=O)/C(=C/c3cccc(Br)c3)SC2=S)CC1,-3.5,2.0,-7.8,52.2*,20.1,4.9,46.9,36.8,44.2,21.7,35.8
CN(C)CCNC(=O)Cn1nc(-c2ccc(Cl)cc2)ccc1=O,1.5,-0.3,-6.4,-4.6,-1.5,-12.4,/,/,/,/,/
O=C(O)c1cccnc1Nc1ccc(Cl)cc1,20.5,2.3,14.9,66.1*,18.2,55.6*,72.5*,70.2*,84.8*,72.5*,73.8*
COc1ccc2cc(-c3cccnc3)ncc2c1,58.2*,-5.2,/,52.6*,-154.5,39.6,38.4,38.5,80.7*,73.3*,61.7*
Cc1cc(NC(=O)c2ccccc2F)cc(C)c1OCC(=O)N1CCOCC1,-6.2,1.8,30.3,2.9,-1.2,-7.7,/,/,/,/,/
COc1ccc(OC)c2c(C)cc(N3CCN(C(=O)c4ccc(C)cc4)CC3)nc12,7.4,0.0,-8.8,-4.8,-389.5,-2.5,/,/,/,/,/
Oc1ccc(/C=N/Nc2nccnc2Cl)cc1,98.8*,1.7,98.3*,96.7*,-61.1,97.9*,98.5*,99.2*,102.4*,98.2*,97.9*
Cc1ccc(C2CC(=O)N3CN(Cc4ccco4)CSC3=C2C#N)cc1 (centres undefined),5.8,-6.7,10.1,11.6,-0.5,-1.6,/,/,/,/,/
CC(C)(C)c1ccc(C(=O)NC(=S)Nc2nc3c(s2)CCCC3)cc1,-4.0,-1.0,-12.0,8.1,21.7,-10.5,/,/,/,/,/
c1ccc2c(-c3nc(-c4ccncc4)no3)cccc2c1,24.7,-0.1,-11.9,45.0,-305.7,0.8,/,/,/,/,/
O=C(c1ccc(Cl)cc1)c1nnc(-c2ccncc2)o1,11.9,1.5,0.7,23.7,31.7,3.6,/,/,/,/,/
COc1ccc2nc(Nc3ccccc3)sc2c1,83.6*,2.0,14.8,55.9*,-1.1,69.7*,88.5*,87.7*,97.7*,61.4*,83.6*
Cc1ccccc1CSCCNC(=O)COc1ccc(Cl)cc1,-3.8,1.8,-4.6,-4.6,18.5,-17.8,/,/,/,/,/
SMILES,SENP7 inh,SENP1 inh,Platelet DG rel,SENP6 inh,SENP8 block-1,SENP8 block-2,SENP8 conf,SENP6 confirm,SENP7 conf,Casp3 select,SENP luc ctr
COC(=O)Nc1ccc(OCc2ccccc2)cc1,1.9,2.0,5.7,72.8*,7.6,47.8,52.9*,50.9*,82.2*,62.9*,17.6
COc1ccccc1NC(=O)CSc1ncc(CO)n1Cc1ccc(F)cc1,9.5,-2.2,3.9,-29.7,8.7,-12.9,/,/,/,/,/
O=C(NCC(=O)N1CCCC(C(F)(F)F)C1)c1ccc(Oc2ccccc2)cc1 (centres undefined),-6.3,1.6,-10.6,-6.6,6.0,4.7,/,/,/,/,/
Cc1cc2cc(C)c3nnc(SCc4ccccn4)n3c2cc1C,6.4,-0.8,-4.9,-18.1,-13.7,-3.5,/,/,/,/,/
COC(=O)c1ccc(COc2ccc3c(C)c(C)c(=O)oc3c2)o1,29.8,-2.3,-4.3,39.2,-275.8,53.9*,10.8,9.6,4.4,-0.2,1.5
CCOc1ccc(NC(=O)c2ccccc2O)cc1,37.9,1.3,14.0,64.4*,4.7,36.4,55.4*,49.0,78.0*,64.4*,63.2*
Cn1c(=O)[nH]c(=O)c2c1nc(CN1CCN(c3ccccc3F)CC1)n2CCCc1ccccc1,8.2,1.0,3.5,-3.6,21.5,-5.0,/,/,/,/,/
CS(=O)(=O)Nc1ccc(C(=O)Nc2ccc3ccccc3c2)cc1,57.8*,1.1,-2.4,37.5,1.1,-1.5,4.1,1.3,65.2*,48.4,25.0
CC(=O)c1ccc(N2CCN(C(=S)NCc3ccco3)CC2)cc1,2.8,1.2,-6.2,-6.4,-95.1,-2.6,/,/,/,/,/
CC(C)(c1ccccc1)c1ccc(OCc2ccc(C(=O)O)o2)cc1,12.5,4.7,/,72.6*,17.7,60.5*,5.5,72.7*,73.2*,5.8,78.4*
